Data from ChEMBL document CHEMBL4229408 (Bioorg Med Chem, 2018).

Legend:
[1] = Antiproliferative activity against human CAR cells after 48 hrs by MTT assay; assay type: functional, cell-based
How it was run: (§1)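 CAR cells (CAL27 made cisplatin-resistant by 10 cycles of 10–80 μM cisplatin) kept in DMEM/10% FBS with 80 μM cisplatin. Seeded 2×10^4 cells/well and exposed to 0, 25, 50, 75 and 100 μM for 48 or 72 h, with 0.5% DMSO as vehicle. MTT (500 μg/ml) added for 4 h at 37 °C, formazan dissolved in DMSO, A570 read as % of control, IC50 derived.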

[2] = Antiproliferative activity against human CAR cells after 72 hrs by MTT assay; assay type: functional, cell-based; how it was run: as §1
[3] = Antitumor activity against human CAR cells xenografted in BALB/c nude mouse assessed as tumor weight at 25 mg/kg, po qd administered for 30 days measured on day 31 relative to control; assay type: functional
How it was run: (§2)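 Male BALB/c nude mice, four weeks old, implanted subcutaneously in the flank with CAR cells (cisplatin-resistant CAL27 kept in 80 μM cisplatin), 1×10^7 cells/mouse in 0.2 mL medium:Matrigel 1:1. Dosing began at ~50 mm3 tumors (day 22), eight mice/group, oral once daily for 30 days; vehicle 1,2-propanediol. Sacrificed day 31; excised tumors weighed, compared to vehicle controls.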

[4] = Antitumor activity against human CAR cells xenografted in BALB/c nude mouse assessed as inhibition of tumor weight at 50 mg/kg, po qd administered for 30 days measured on day 31 relative to control; assay type: functional; parameters: scale not given: the % may be the effect or the level left; how it was run: as §2
[5] = Antitumor activity against human CAR cells xenografted in BALB/c nude mouse assessed as inhibition of tumor weight at 100 mg/kg, po qd administered for 30 days measured on day 31 relative to control; assay type: functional; parameters: scale not given: the % may be the effect or the level left; how it was run: as §2
Mus musculus [6] = assay: Toxicity in BALB/c nude mouse xenografted with human CAR cells assessed as change in body weight at 25 to 100 mg/kg, po qd administered for 30 days measured during compound dosing; assay type: organism-based; conditions: in vivo, 720 h
How it was run: (§3)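 During the 30-day once-daily oral dosing (25–100 mg/kg) of CAR-xenografted nude mice, body weight, food intake and behaviour were tracked and compared with vehicle-treated controls.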

Mus musculus [7] = assay: Toxicity in BALB/c nude mouse xenografted with human CAR cells assessed as change in food consumption at 25 to 100 mg/kg, po qd administered for 30 days measured during compound dosing; assay type: organism-based; conditions: in vivo, 720 h; how it was run: as §3
Mus musculus [8] = assay: Toxicity in BALB/c nude mouse xenografted with human CAR cells assessed as change in behavior at 25 to 100 mg/kg, po qd administered for 30 days measured during compound dosing; assay type: organism-based; conditions: in vivo, 720 h; how it was run: as §3
Mus musculus [9] = assay: Toxicity in BALB/c nude mouse xenografted with human CAR cells assessed as total protein levels in blood at 25 mg/kg, po qd administered for 30 days measured on day 31 (reference value: 5.6 +/- 0.283 g/dL); assay type: organism-based; conditions: in vivo, 720 h
Mus musculus [10] = assay: Toxicity in BALB/c nude mouse xenografted with human CAR cells assessed as total protein levels in blood at 50 mg/kg, po qd administered for 30 days measured on day 31 (reference value: 5.6 +/- 0.283 g/dL); assay type: organism-based; conditions: in vivo, 720 h
Mus musculus [11] = assay: Toxicity in BALB/c nude mouse xenografted with human CAR cells assessed as total protein levels in blood at 100 mg/kg, po qd administered for 30 days measured on day 31 (reference value: 5.6 +/- 0.283 g/dL); assay type: organism-based; conditions: in vivo, 720 h
Mus musculus [12] = assay: Toxicity in BALB/c nude mouse xenografted with human CAR cells assessed as albumin levels in blood at 25 mg/kg, po qd administered for 30 days measured on day 31 (reference value: 3.45 +/- 0.138 g/dL); assay type: organism-based; conditions: in vivo, 720 h
Mus musculus [13] = assay: Toxicity in BALB/c nude mouse xenografted with human CAR cells assessed as albumin levels in blood at 50 mg/kg, po qd administered for 30 days measured on day 31 (reference value: 3.45 +/- 0.138 g/dL); assay type: organism-based; conditions: in vivo, 720 h
Mus musculus [14] = assay: Toxicity in BALB/c nude mouse xenografted with human CAR cells assessed as albumin levels in blood at 100 mg/kg, po qd administered for 30 days measured on day 31 (reference value: 3.45 +/- 0.138 g/dL); assay type: organism-based; conditions: in vivo, 720 h
Mus musculus [15] = assay: Toxicity in BALB/c nude mouse xenografted with human CAR cells assessed as blood urea nitrogen levels in blood at 25 mg/kg, po qd administered for 30 days measured on day 31 (reference value: 27.7 +/- 4.116 mg/dL); assay type: organism-based; conditions: in vivo, 720 h
Mus musculus [16] = assay: Toxicity in BALB/c nude mouse xenografted with human CAR cells assessed as blood urea nitrogen levels in blood at 50 mg/kg, po qd administered for 30 days measured on day 31 (reference value: 27.7 +/- 4.116 mg/dL); assay type: organism-based; conditions: in vivo, 720 h
Mus musculus [17] = assay: Toxicity in BALB/c nude mouse xenografted with human CAR cells assessed as blood urea nitrogen levels in blood at 100 mg/kg, po qd administered for 30 days measured on day 31 (reference value: 27.7 +/- 4.116 mg/dL); assay type: organism-based; conditions: in vivo, 720 h
Mus musculus [18] = assay: Toxicity in BALB/c nude mouse xenografted with human CAR cells assessed as creatinine levels in blood at 25 mg/kg, po qd administered for 30 days measured on day 31 (reference value: 1 +/- 0.18 mg/dL); assay type: organism-based; conditions: in vivo, 720 h
Mus musculus [19] = assay: Toxicity in BALB/c nude mouse xenografted with human CAR cells assessed as creatinine levels in blood at 50 mg/kg, po qd administered for 30 days measured on day 31 (reference value: 1 +/- 0.18 mg/dL); assay type: organism-based; conditions: in vivo, 720 h
Mus musculus [20] = assay: Toxicity in BALB/c nude mouse xenografted with human CAR cells assessed as creatinine levels in blood at 100 mg/kg, po qd administered for 30 days measured on day 31 (reference value: 1 +/- 0.18 mg/dL); assay type: organism-based; conditions: in vivo, 720 h
Mus musculus [21] = assay: Toxicity in BALB/c nude mouse xenografted with human CAR cells assessed as uric acid levels in blood at 25 mg/kg, po qd administered for 30 days measured on day 31 (reference value: 4.65 +/- 0.864 mg/dL); assay type: organism-based; conditions: in vivo, 720 h
Mus musculus [22] = assay: Toxicity in BALB/c nude mouse xenografted with human CAR cells assessed as uric acid levels in blood at 50 mg/kg, po qd administered for 30 days measured on day 31 (reference value: 4.65 +/- 0.864 mg/dL); assay type: organism-based; conditions: in vivo, 720 h
Mus musculus [23] = assay: Toxicity in BALB/c nude mouse xenografted with human CAR cells assessed as uric acid levels in blood at 100 mg/kg, po qd administered for 30 days measured on day 31 (reference value: 4.65 +/- 0.864 mg/dL); assay type: organism-based; conditions: in vivo, 720 h
Mus musculus [24] = assay: Toxicity in BALB/c nude mouse xenografted with human CAR cells assessed as glucose levels in blood at 25 mg/kg, po qd administered for 30 days measured on day 31 (reference value: 180 +/- 10.392 mg/dL); assay type: organism-based; conditions: in vivo, 720 h
Mus musculus [25] = assay: Toxicity in BALB/c nude mouse xenografted with human CAR cells assessed as glucose levels in blood at 50 mg/kg, po qd administered for 30 days measured on day 31 (reference value: 180 +/- 10.392 mg/dL); assay type: organism-based; conditions: in vivo, 720 h
Mus musculus [26] = assay: Toxicity in BALB/c nude mouse xenografted with human CAR cells assessed as glucose levels in blood at 100 mg/kg, po qd administered for 30 days measured on day 31 (reference value: 180 +/- 10.392 mg/dL); assay type: organism-based; conditions: in vivo, 720 h
[27] = Prodrug conversion in Sprague-Dawley rat whole blood assessed as formation of pterostilbene-4'-O-sulfate by measuring Tmax of metabolite at 100 mg/kg, po using HPbetaCD, PEG300, H2O formulation at 20:10:70 by LC-MS method; assay type: ADME, organism-based; conditions: in vivo
How it was run: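 Male Sprague-Dawley rats (200–220 g), n = 3, given a single oral 100 mg/kg dose in HPβCD:PEG300:H2O 20:10:70 (10 mg/mL). Tail-vein blood collected into heparin at 0.5–24 h (0.5, 1, 1.5, 2, 3, 4, 5, 6, 8, 24 h).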

COc1ccc(/C=C/c2cc(OC(=O)C(C)(CO)CO)cc(OC(=O)C(C)(CO)CO)c2)cc1
IC50 [1]: 73.9 µM
IC50 [2]: 70.8 µM

COc1cc(O)cc(/C=C/c2ccc(OC(=O)C(C)(CO)CO)cc2)c1
IC50 [2]: 64 µM

CC(CO)(CO)C(=O)Oc1ccc(/C=C/c2cc(OC(=O)C(C)(CO)CO)cc(OC(=O)C(C)(CO)CO)c2)cc1
IC50 [2]: 124 µM

CC(CO)(CO)C(=O)Oc1cc(O)cc(/C=C/c2ccc(O)cc2)c1
IC50 [1]: 54.9 µM

COc1cc(/C=C/c2ccc(OC(=O)C(C)(CO)CO)cc2)cc(OC(C)=O)c1
IC50 [1]: 52 µM
IC50 [2]: 50.3 µM

COc1cc(/C=C/c2ccc(OC(=O)C(C)(CO)CO)cc2)cc(OC)c1
IC50 [1]: 73.2 µM
IC50 [2]: 32.6 µM
Activity [3]: 60%
Activity [4]: 47%
Activity [5]: 22%
Activity (Mus musculus [6]): Non-Toxic
Activity (Mus musculus [7]): Non-Toxic
Activity (Mus musculus [8]): Non-Toxic
Activity (Mus musculus [9]): 5.383 g/dL
Activity (Mus musculus [10]): 5.583 g/dL
Activity (Mus musculus [11]): 5.283 g/dL
Activity (Mus musculus [12]): 3.666 g/dL
Activity (Mus musculus [13]): 3.417 g/dL
Activity (Mus musculus [14]): 3.4 g/dL
Activity (Mus musculus [15]): 28.2 mg/dL
Activity (Mus musculus [16]): 30.95 mg/dL
Activity (Mus musculus [17]): 29.25 mg/dL
Activity (Mus musculus [18]): 1.133 mg/dL
Activity (Mus musculus [19]): 0.91 mg/dL
Activity (Mus musculus [20]): 0.83 mg/dL
Activity (Mus musculus [21]): 4.567 mg/dL
Activity (Mus musculus [22]): 5.45 mg/dL
Activity (Mus musculus [23]): 5.05 mg/dL
Activity (Mus musculus [24]): 181.333 mg/dL
Activity (Mus musculus [25]): 172.5 mg/dL
Activity (Mus musculus [26]): 196.5 mg/dL
Tmax [27]: 2 h

CC(=O)Oc1cc(/C=C/c2ccc(OC(=O)C(C)(CO)CO)cc2)cc(OC(C)=O)c1
IC50 [1]: 103 µM
IC50 [2]: 116 µM

CC(=O)Oc1cc(/C=C/c2ccc(OC(=O)C(C)(CO)CO)cc2)cc(OC(=O)C(C)(CO)CO)c1
IC50 [1]: 122 µM
IC50 [2]: 119 µM

COc1cc(/C=C/c2ccc(OC(=O)C(C)(CO)CO)cc2)cc(OC(=O)C(C)(CO)CO)c1
IC50 [1]: 56.5 µM
IC50 [2]: 59.8 µM

COc1ccc(/C=C/c2cc(OC)cc(OC(=O)C(C)(CO)CO)c2)cc1
IC50 [1]: 64.2 µM
IC50 [2]: 67.3 µM

COc1ccc(/C=C/c2cc(O)cc(OC)c2)cc1
IC50 [1]: 100 µM
IC50 [2]: 98.3 µM

Oc1ccc(/C=C/c2cc(O)cc(O)c2)cc1 [RESVERATROL]
IC50 [2]: 88.3 µM
